The values that follow come from paper PMC5092235 (Journal of medicinal chemistry, 2016).

Data set [1] in a line: Caco-2 membrane permeability studies. It counts as in vitro ADME. As to conditions: for cellular permeability: Caco-2 cells; for efflux ratio: human, Caco-2. A general note: Passage across Caco-2 layers is used to estimate intestinal permeability.
Data set [2] can be described thus: Pharmacokinetic studies in mice. The following applies: 24 h experiments (31: 8 h experiment); for Clobs: mice; for half-life: female, C57BL/6, mouse, plasma, T1/2, mice. It counts as in vivo, mouse.
The subject of a further data set is panel of kinases. In words: Kinase profiling. It counts as biochemical.
Data set [3] has as its system MLL-AF9 transformed murine bone marrow cells. Description: MTT cell viability assay in MLL-AF9 transformed murine bone marrow cells. In kind it is cell-based. As to conditions: for SI, selectivity index: ratio of GI50 values measured in HM-2 cells (control cell line) and MLL-AF9 transformed cells; for GI50: read-out: GI50 MLL-AF9, MTT cell viability assay, 7 days of treatment. On the technique in general: Formazan colour is commonly taken as a measure of viable cells.

For the next data set, the system named is panel of GPCRs. Description: GPCR profiling.
The next data set deals with MV4;11 tumors. Description: MV4. The following applies: 45 mg/kg, once daily via ip, 2 weeks. In kind it is in vivo, mouse.
Another data set deals with HL-60 cells. In words: MTT cell viability assay in HL-60 control cell line. It counts as cell-based, human. The following applies: up to 6 μM, 7 days. The essentials: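 MTT viability over 7 days at 37 °C. Cells were grown in RPMI-1640 with 10% FBS, penicillin/streptomycin and NEAA, then seeded at 2 × 10^5/mL (HL-60) or 1 × 10^5/mL (MV4;11, MOLM-13). They were treated with test compound or 0.25% DMSO. On day 4 the medium was changed, viable cells were reset to the starting density, and compound was resupplied. Absorbance was read at 570 nm in quadruplicate, with runs repeated 2–3 times; mean and SD are reported.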

A short description of data set [4]: Phase II metabolism, detection of glucuronidation in blood plasma. It counts as in vivo, mouse. As to conditions: blood plasma after iv administration, 15 mg/kg. A digest of the protocol: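 Test compound was given iv at 15 mg/kg to mice. Glucuronide was detected in blood plasma by LC–MS/MS in positive-ion MRM mode, following the same handling used for the pharmacokinetic study.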

Another data set addresses T1, menin (Homo sapiens, UniProt O00255).
T1 sequence (O00255 1-610): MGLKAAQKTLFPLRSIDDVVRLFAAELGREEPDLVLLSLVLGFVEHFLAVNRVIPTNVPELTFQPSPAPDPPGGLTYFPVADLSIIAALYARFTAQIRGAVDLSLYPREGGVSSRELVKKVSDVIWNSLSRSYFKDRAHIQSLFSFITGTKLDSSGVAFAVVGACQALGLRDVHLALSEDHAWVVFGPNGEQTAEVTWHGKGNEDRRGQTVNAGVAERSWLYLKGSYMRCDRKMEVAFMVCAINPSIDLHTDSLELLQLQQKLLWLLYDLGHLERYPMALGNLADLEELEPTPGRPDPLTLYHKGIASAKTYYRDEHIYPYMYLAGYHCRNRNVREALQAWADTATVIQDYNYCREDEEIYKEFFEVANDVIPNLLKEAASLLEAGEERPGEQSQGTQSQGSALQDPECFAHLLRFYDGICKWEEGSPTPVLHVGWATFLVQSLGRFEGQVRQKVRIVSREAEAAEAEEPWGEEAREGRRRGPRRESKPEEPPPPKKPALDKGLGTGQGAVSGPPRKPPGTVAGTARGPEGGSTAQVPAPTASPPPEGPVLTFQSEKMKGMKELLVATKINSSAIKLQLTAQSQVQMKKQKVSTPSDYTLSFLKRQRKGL
Description: Isothermal titration calorimetry, binding to menin.

For data set [5], the system named is Hoxa9, Meis1 and Itgam expression in MLL-AF9 transformed BMCs. Description: qRT-PCR gene expression in MLL-AF9 transformed murine bone marrow cells. In kind it is cell-based. The following applies: 6 days of treatment. A digest of the protocol: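 MLL-AF9-transformed murine bone marrow cells were treated for 6 days, and expression was then quantified by qRT-PCR. Itgam was normalised to 18S rRNA, and Hoxa9 and Meis1 to β-actin, each relative to DMSO-treated cells. Values are mean ± SD, n = 2.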
For orientation: Real-time PCR tracks product formation cycle by cycle.

In data set [6] the test system is Hoxa9/Meis1 (HM-2) transformed murine bone marrow cells. In words: MTT cell viability assay in Hoxa9/Meis1. In kind it is cell-based. The following applies: up to 6 μM, 7 days.

Consider `N#Cc1cc2cc(CN3CCC(Nc4ncnc5sc(CC(F)(F)F)cc45)CC3)ccc2n1CC(O)CO` (racemic) [3-(RS)], for which the cellular permeability entry in data set [1] was “poor cellular permeability”.
By efflux ratio is commonly meant a quotient of directional permeabilities that is used to spot active efflux. As for `CO[C@@H](CO)Cn1c(C#N)cc2cc(CN3CCC(Nc4ncnc5sc(CC(F)(F)F)cc45)CC3)ccc21` [4-(R)], the efflux ratio in data set [1] is greater than 20.
For the molecule `N#Cc1cc2cc(CN3CCC(Nc4ncnc5sc(CC(F)(F)F)cc45)CC3)ccc2[nH]1` [Compound 1, 5-((4-((6-(2,2,2-Trifluoroethyl)thieno[2,3-d]pyrimidin-4-yl)-amino)piperidin-1-yl)methyl)-1H-indole-2-carbonitrile], the Clobs in data set [2] (iv, 15 mg/kg) turned out to be 38.1 mL/min/kg. In the data set with panel of kinases, the “off-target activity on a panel of kinases” value was “did not show substantial off-target activity”. For the same molecule, in data set [3], the “SI, selectivity index” value is on record as less than 6. Besides, the “off-target activity on a panel of GPCRs” value in the data set with panel of GPCRs was “did not show substantial off-target activity”.
As for `N#Cc1cc2cc(CN3CCC(Nc4ncnc5sc(CC(F)(F)F)cc45)CC3)ccc2n1CC(N)=O` [Compound 7, 2-(2-Cyano-5-((4-((6-(2,2,2-trifluoroethyl)thieno[2,3-d]-pyrimidin-4-yl)amino)piperidin-1-yl)methyl)-1H-indol-1-yl)-acetamide], in data set [1], the cellular permeability result is reported as “poor cellular permeability” and the efflux ratio is greater than 90.
Usually GI50 stands for the concentration giving 50% growth inhibition. Regarding `Cc1c(CN2CCC(Nc3ncnc4sc(CC(F)(F)F)cc34)CC2)c(O)cc2[nH]c(C#N)cc12` [Compound 20, 6-Hydroxy-4-methyl-5-((4-((6-(2,2,2-trifluoroethyl)thieno-[2,3-d]pyrimidin-4-yl)amino)piperidin-1-yl)methyl)-1H-indole-2-carbonitrile], in data set [2] (iv, 15 mg/kg), the Clobs was 44.1 mL/min/kg. The 50% growth inhibitory concentration (GI50) in [3] is less than 200 nM. In addition, the cellular permeability result in [1] is listed as “relatively high to moderate cellular permeability”.
Molecule `COc1cc2[nH]c(C#N)cc2c(C)c1CN1CCC(Nc2ncnc3sc(CC(F)(F)F)cc23)CC1` [Compound 21, 6-Methoxy-4-methyl-5-((4-((6-(2,2,2-trifluoroethyl)thieno-[2,3-d]pyrimidin-4-yl)amino)piperidin-1-yl)methyl)-1H-indole-2-carbonitrile] showed a Clobs in data set [2] (iv, 15 mg/kg) of 26.6 mL/min/kg. For the same molecule, in data set [3], the concentration for 50% growth inhibition (GI50) is 100 nM. Besides, the cellular permeability entry in [1] is reported as “relatively high to moderate cellular permeability”.
Take `Cc1c(CN2CCC(Nc3ncnc4sc(CC(F)(F)F)cc34)CC2)ccc2c1cc(C#N)n2CC(N)=O` [Compound 25, 2-(2-Cyano-4-methyl-5-((4-((6-(2,2,2-trifluoroethyl)thieno-[2,3-d]pyrimidin-4-yl)amino)piperidin-1-yl)methyl)-1H-indol-1-yl)acetamide]: in data set [1], the cellular permeability entry was “poor cellular permeability”.
By half-life is commonly meant the time in which the quantity being followed falls by half. Consider `N#Cc1cc2cc(CN3CCC(Nc4ncnc5sc(CC(F)(F)F)cc45)CC3)c(O)cc2n1Cc1cn[nH]c1` [Compound 27, 1-((1H-Pyrazol-4-yl)methyl)-6-hydroxy-5-((4-((6-(2,2,2-trifluoroethyl)thieno[2,3-d]pyrimidin-4-yl)amino)piperidin-1-yl)methyl)-1H-indole-2-carbonitrile], for which, in the data set on MV4;11 tumors, the “reduction in the MV4;11 tumor volume” value was “about 80%” and the “reduction of the body weight” value is listed as “less than 10%”. The “effect on growth of control cell line HL-60” value in the data set with HL-60 cells is “no effect”. Also, in [4], the “phase II metabolism” value is “undergoes glucuronidation”. This molecule showed a half-life in data set [2] (iv, 15 mg/kg, iv, 15 mg/kg) of roughly 1.6 h. In [2] (po, 30 mg/kg, po, 30 mg/kg), this molecule gave a half-life of 1.6 h. This molecule came in with a Clobs in data set [2] (iv, 15 mg/kg) of 14.0 mL/min/kg. Further, the “SI, selectivity index” value in data set [3] is on record as greater than 100. At menin, the “ligand efficiency index (LE)” value is listed as 0.28. In addition, in data set [5], the “expression level of Itgam (differentiation marker)” value is “marked increase”. In [6], the “effect on growth of control cell line HM-2” value was “no effect”.
In turn, `COc1cc2c(cc(C#N)n2Cc2cn[nH]c2)c(C)c1CN1CCC(Nc2ncnc3sc(CC(F)(F)F)cc23)CC1` [Compound 31, 1-((1H-Pyrazol-4-yl)methyl)-6-methoxy-4-methyl-5-((4-((6-(2,2,2-trifluoroethyl)thieno[2,3-d]pyrimidin-4-yl)amino)-piperidin-1-yl)methyl)-1H-indole-2-carbonitrile] showed a Clobs in data set [2] (iv, 15 mg/kg) of 15.0 mL/min/kg. Moreover, the GI50 in data set [3] was less than 200 nM.
